Measurements: ChEMBL document CHEMBL2034950, “Sphingolipid analogues inhibit development of malaria parasites” (ACS Med Chem Lett, 2012)
The source made the active and inactive calls. The rule behind the calls is not given here.

Key:
Plasmodium falciparum [1] = experiment: Antimalarial activity against chloroquine-sensitive Plasmodium falciparum D6 infected in O-positive human RBC assessed as [3H]-hypoxanthine incorporation after 48 hrs by scintillation counting in presence of BSA; format: functional, organism-based
Plasmodium falciparum [2] = experiment: Antimalarial activity against chloroquine-resistant Plasmodium falciparum W2 infected in O-positive human RBC assessed as [3H]-hypoxanthine incorporation after 48 hrs by scintillation counting in presence of BSA; format: functional, organism-based
[3] = AUC (0 to infinity) in mouse plasma at 30 mg/kg, po QD; format: ADME, organism-based; parameters: time infinity, dose 30 mg/kg, route oral
Summary of the method: (§1)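 Mice were dosed orally once daily at 30 mg/kg for five days. Drug levels were followed over time in plasma and in red blood cells on day 1 and on day 5 of dosing.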

[4] = Apparent volume of distribution during terminal phase in mouse RBC at 30 mg/kg, po QD; format: ADME, organism-based, Erythrocyte; parameters: dose 30 mg/kg, route oral; conditions: red blood cells (RBC), read-out: Vz/F; summary of the method: as §1
[5] = Cmax in mouse plasma at 30 mg/kg, po QD; format: ADME, organism-based; parameters: dose 30 mg/kg, route oral; summary of the method: as §1
[6] = Half life in mouse plasma at 30 mg/kg, po QD; format: ADME, organism-based; parameters: dose 30 mg/kg, route oral; summary of the method: as §1
Plasmodium knowlesi = experiment: Antimalarial activity against Plasmodium knowlesi infected in rhesus monkey RBC assessed as [3H]-hypoxanthine incorporation after 12 hrs by scintillation counting; format: functional, organism-based
Summary of the method: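 Dose-response assay of in vitro parasite growth and replication in red blood cells, read as [³H]-hypoxanthine uptake. IC50 values were derived, with the error given as standard deviation.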

[7] = Half life in mouse RBC at 30 mg/kg, po QD; format: ADME, organism-based, Erythrocyte; parameters: dose 30 mg/kg, route oral; conditions: red blood cells (RBC); summary of the method: as §1
[8] = Tmax in mouse plasma at 30 mg/kg, po QD; format: ADME, organism-based; parameters: dose 30 mg/kg, route oral; summary of the method: as §1
[9] = Ratio of drug uptake in mouse RBC to mouse plasma at 30 mg/kg, po QD; format: ADME, organism-based; parameters: dose 30 mg/kg, route oral; conditions: red blood cells (RBC) / plasma; summary of the method: as §1
[10] = Cytotoxicity against human HFF1 cells at 50 uM after 72 hrs by SRB assay; format: cell-based; conditions: hff-1, 72 h
Summary of the method: (§2)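 Human foreskin fibroblasts (HFF-1) were seeded at 20,000 cells per plate, incubated with compound at 10 or 50 μM for 72 h, and read by sulforhodamine B assay.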

[11] = Cmax in mouse RBC at 30 mg/kg, po QD; format: ADME, organism-based, Erythrocyte; parameters: dose 30 mg/kg, route oral; conditions: red blood cells (RBC); summary of the method: as §1
Plasmodium falciparum [12] = experiment: Antimalarial activity against chloroquine-sensitive Plasmodium falciparum D6 infected in O-positive human RBC assessed as [3H]-hypoxanthine incorporation after 48 hrs by scintillation counting; format: functional, organism-based
Summary of the method: (§3)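 Growth inhibition in vitro by [3H]-hypoxanthine uptake in parasitized RBCs; dose-response runs to derive IC50.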

Plasma = experiment: Apparent volume of distribution during terminal phase in mouse plasma at 30 mg/kg, po QD; format: ADME, organism-based; parameters: dose 30 mg/kg, route oral; conditions: in vivo; summary of the method: as §1
[13] = Cytotoxicity against human HFF1 cells at 10 uM after 72 hrs by SRB assay; format: cell-based; conditions: hff-1, 72 h; summary of the method: as §2
[14] = AUC (0 to infinity) in mouse RBC at 30 mg/kg, po QD; format: ADME, organism-based, Erythrocyte; parameters: time infinity, dose 30 mg/kg, route oral; conditions: red blood cells (RBC); summary of the method: as §1
Plasmodium falciparum [15] = experiment: Antimalarial activity against chloroquine-resistant Plasmodium falciparum W2 infected in O-positive human RBC assessed as [3H]-hypoxanthine incorporation after 48 hrs by scintillation counting; format: functional, organism-based; summary of the method: as §3
Plasmodium falciparum [16] = experiment: Antimalarial activity against chloroquine-resistant Plasmodium falciparum W2 infected in O-positive human RBC assessed as ring-stage parasites at 546.94 ng/mL after 48 hrs by Giemsa staining-based microscopic analysis (reference value: 87.9%); format: functional
Plasmodium falciparum [17] = experiment: Antimalarial activity against chloroquine-resistant Plasmodium falciparum W2 infected in O-positive human RBC assessed as aberrant form of ring-stage parasites at 546.94 ng/mL after 28 to 48 hrs by Giemsa staining-based microscopic analysis; format: functional, organism-based
Plasmodium falciparum [18] = experiment: Antimalarial activity against chloroquine-resistant Plasmodium falciparum W2 infected in O-positive human RBC assessed as trophozoite-stage parasites at 546.94 ng/mL after 48 hrs by Giemsa staining-based microscopic analysis (reference value: 4.2%); format: functional
Plasmodium falciparum [19] = experiment: Antimalarial activity against chloroquine-resistant Plasmodium falciparum W2 infected in O-positive human RBC assessed as aberrant form of trophozoite-stage parasites at 546.94 ng/mL after 28 to 48 hrs by Giemsa staining-based microscopic analysis; format: functional, organism-based
Plasmodium falciparum [20] = experiment: Antimalarial activity against chloroquine-resistant Plasmodium falciparum W2 infected in O-positive human RBC assessed as schizont-stage parasites at 546.94 ng/mL after 48 hrs by Giemsa staining-based microscopic analysis (reference value: 8.05%); format: functional
Plasmodium falciparum [21] = experiment: Antimalarial activity against chloroquine-resistant Plasmodium falciparum W2 infected in O-positive human RBC assessed as parasitemia at 546.94 ng/mL after 48 hrs by Giemsa staining-based microscopic analysis; format: functional

Row | SMILES | IC50 (Plasmodium falciparum [1]) | IC50 (Plasmodium falciparum [2]) | IC50 (Plasmodium knowlesi) | Activity [10] | IC50 (Plasmodium falciparum [12]) | Activity [13] | IC50 (Plasmodium falciparum [15]) | other results
1 | CCCCCCCCCCCCC[C@H](O)C[C@H](O)C(C)(C)NC (racemic) | 0.7 µM | 0.25 µM |  |  |  |  |  | 
2 | CCCCCCCCCCCCC[C@H](O)C[C@H](O)[C@H](C)N [ENIGMOL] | 5.3 µM | 9.2 µM | 10.5 µM | Toxic | 12.6 µM | Non-toxic | 7.4 µM | AUC(0-inf) [3]: 14.4 µM·h; Vd/F [4]: 25 L/kg; Cmax [5]: 1100 nM; half-life [6]: 10.7 h; half-life [7]: 8.9 h; Tmax [8]: 2 h; Kp [9]: 3; Cmax [11]: 3300 nM; Vz/F (Plasma): 4.4 L/kg; AUC(0-inf) [14]: 50.7 µM·h
3 | O[C@@H](c1cc(C(F)(F)F)nc2c(C(F)(F)F)cccc12)[C@H]1CCCCN1 (relative stereo) [(S,R)-MEFLOQUINE] |  | 0.0004 µM | 0.04 µM |  |  |  |  | 
4 | CCCCCCCCCCCCC[C@H](O)C[C@@H](O)[C@H](C)N |  |  | 20.3 µM | Toxic | 17.8 µM | Non-toxic | 9.2 µM | 
5 | CCCCCCCCCCCCC[C@@H](O)C[C@H](O)C(C)(C)N (racemic) | 4.1 µM | 7.4 µM |  |  |  |  |  | 
6 | CCCCCCCC(F)(F)CCCCC[C@H](O)C[C@H](O)[C@H](C)N |  |  |  | Toxic | 12.7 µM | Non-toxic | 5.6 µM | 
7 | CCCCCCCCCCCCCCCC(=O)N[C@@H](C)[C@@H](O)C[C@@H](O)CCCCCCCCCCCCC |  |  |  | Toxic |  | Non-toxic |  | Activity (Plasmodium knowlesi): inactive; Activity (Plasmodium falciparum [12]): inactive; Activity (Plasmodium falciparum [15]): inactive
8 | CCCCCCCCCCCCC[C@H](O)C[C@H](O)[C@@H]1CCCN1 |  |  | 6.3 µM | Toxic | 9.7 µM | Non-toxic | 4.4 µM | 
9 | CCCCCCCCCCCCC[C@H](O)C[C@H](O)[C@H](C)NC(C)=O |  |  |  | Toxic | 11.1 µM | Non-toxic | 13.1 µM | Activity (Plasmodium knowlesi): inactive
10 | CCCCCCCCCCCCCC(O)CC(=O)C(C)(C)N (racemic) | 2.5 µM | 2.6 µM |  |  |  |  |  | 
11 | CCCCCCCCCCCCCC(O)C/C(=N\O)C(C)(C)N (racemic) | 7.44 µM | 10 µM |  |  |  |  |  | 
12 | CCCCCCCCCCCCC[C@H](O)C[C@H](O)C1(N)CC1 (racemic) | 5.5 µM | 9.9 µM |  |  |  |  |  | 
13 | CCCCCCCCCCCCC[C@H](O)C[C@@H](O)[C@H](C)NC |  |  |  | Toxic | 14.6 µM | Non-toxic | 8.1 µM | 
14 | CCCCCCCCCCCCC[C@@H](O)C[C@H](O)C1(N)CC1 (racemic) | 11.2 µM | 7.2 µM |  |  |  |  |  | 
15 | CCCCCCCCCCCCC[C@H](O)C[C@H](O)[C@H](C)NC | 1.7 µM | 0.9 µM | 1.7 µM | Toxic | 4.7 µM | Non-toxic | 1.6 µM | Activity (Plasmodium falciparum [16]): 41.9%; Activity (Plasmodium falciparum [17]): Active; Activity (Plasmodium falciparum [18]): 39.2%; Activity (Plasmodium falciparum [19]): Active; Activity (Plasmodium falciparum [20]): 18.9%; Activity (Plasmodium falciparum [21]): 1.3%
16 | CCCCCCCCCCCCC[C@@H](O)C[C@H](O)[C@H](C)N |  |  | 17.6 µM | Toxic | 12.7 µM | Non-toxic | 8.2 µM | 
17 | CCCCCCCC(F)(F)CCCCC[C@H](O)C[C@H](O)[C@H](C)NC |  |  |  | Toxic | 7.3 µM | Non-toxic | 2.4 µM | 
18 | CCCCCCCCCCCCC[C@H](O)C[C@H](O)C(C)(C)N (racemic) | 5.2 µM | 4.7 µM |  |  |  |  |  | 
19 | CCCCCCCCCCCCC[C@H](O)C[C@H](O)[C@H](C)N(C)C |  |  | 6.8 µM | Toxic | 7 µM | Non-toxic | 4.4 µM | 
